Source: PubChem BioAssay
Gli-Sufu block = antagonists of Gli-Sufu signaling; Sufu-KO-LIGHT fibroblasts, Gli luciferase reporter luminescence; inhibition, % at 5 µM; actives 0.74% (n = 340,000); AID 588413;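 active means inhibition above about 55%, limit read from the data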
Jurkat NFkB inh = inhibitors of the PMA/ionomycin-induced NF-kB reporter in Jurkat cells | PMA/ionomycin-induced NF-kB luciferase reporter, luminescence | actives 0.53% (n = 330,000) | inhibition, % at 4 µM; in the data active means inhibition above about 50%
CHOP inhibitor = inhibitors of CHOP induction in ER stress response. actives 3.8% (n = 220,000). CHO-K1 CHOP-promoter luciferase, tunicamycin-induced, 15-18 h. inhibition, % at 10 µM;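 active means compounds that reduced the stress-induced luciferase reporter signal by more than about 70% of percent inhibition, limit read from the data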
UPR CHOP act = apoptotic UPR (CHOP) activation; AID 449763; CHO-CHOP luciferase reporter, luminescence; percent of tunicamycin response over DMSO baseline; actives 0.34% (n = 330,000); activation, % at 10 µM;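 active means at 10 µM dose, activation of 40% or more, normalized to positive control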
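Dosing – one dose, 10 µM in 0.5% DMSO · System – CHO-CHOP cells, stable luciferase reporter of PERK-eIF2a-CHOP signalling · Input – 500 cells/well · Control set – tunicamycin 10 µg/mL final as positive, DMSO-only wells as negative · Timing – 6 h compound treatment, 37 °C · Measure – % activation vs tunicamycin · Technique – luminescence read with Steady-Glo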
697 NFkB inh = inhibitors of the PMA/ionomycin-induced NF-kB reporter in 697 B cells. 697 B-cell NF-kB luciferase reporter, 16 h. inhibition, % at 4 µM. actives 0.33% (n = 330,000); in the data active means inhibition above about 35%
UPR XBP1 act = adaptive UPR (XBP1) activation; activation, % at 20 µM; actives 0.33% (n = 330,000); CHO-XBP1 luciferase reporter, IRE1-XBP1 UPR activation, luminescence; percent of tunicamycin response, DMSO as zero;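 active means versus positive control, 20 µM dose yields 30% or more activation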
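Test system: CHO-XBP1 luciferase reporter cells | Buffer or medium: Serum-containing F12 medium, 10% FBS | Schedule: 6 h compound exposure at 37 °C, 5% CO2 | Detection: Steady-Glo luciferase glow luminescence, 10 min after reagent addition | Read-out basis: Activation, % of tunicamycin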
Jurkat NFkB conf = lowers PMA/ionomycin-induced NF-kB signal in Jurkat cells; shares compounds with Jurkat NFkB inh; Jurkat NF-kB luciferase, 16 h; AID 435020; inhibition, % at 4 µM; actives 27% (n = 2,700);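 active means inhibition reaching about 45% at 4 µM in either replicate, limit read from the data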
697 NFkB conf = lowers PMA/ionomycin-induced NF-kB signal in 697 B cells; inhibition, % at 4 µM; 697 B-cell NF-kB luciferase, 16 h; actives 35% (n = 2,000); AID 449746; shares compounds with 697 NFkB inh; in the data active means inhibition mostly above about 28%, no sharp cut-off; inactive means mostly below about 22%
CHOP UPR conf = confirmation of apoptotic unfolded protein response (CHOP) activators; shares compounds with UPR CHOP act; CHO-CHOP cells, CHOP-luciferase reporter luminescence; percent of tunicamycin response, DMSO as zero; activation, % at 10 µM; actives 64% (n = 1,000); AID 463112; in the data active means activation above about 33%
XBP1 UPR conf = confirmation of adaptive unfolded protein response (XBP1) activators; actives 63% (n = 1,000); shares compounds with UPR XBP1 act; CHO-XBP1 IRE1-XBP1 luciferase reporter, luminescence; activation, % at 20 µM;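 active means reporter signal at least 30% of the positive control's activation in two or more of four replicate wells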
Gli antag conf = confirmation of Gli-SUFU pathway antagonists; actives 40% (n = 2,500); Sufu-KO-LIGHT cells, Gli luciferase reporter, luminescence; AID 602428; inhibition, % at 5 µM; shares compounds with Gli-Sufu block;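 active means mean inhibition at 5 µM reaching about 45%, limit read from the data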
Gli cytotox = cytotoxic in Gli-SUFU antagonist counter-screen. shares compounds with Gli-Sufu block. Sufu-KO-LIGHT cells cytotoxicity, ATP luminescence. cytotoxicity, % at 5 µM. actives 32% (n = 2,500);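 active means mean cytotoxicity at 5 µM above about 25%, limit read from the data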;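 further: cells exposed to compound overnight for roughly 16 to 18 hours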
Wnt3a cs = Wnt3a reporter inhibition counter-screen. actives 20% (n = 2,500). Wnt-LIGHT cells, Wnt3a-driven luciferase reporter, luminescence. shares compounds with Gli-Sufu block. inhibition, % at 6.25 µM;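 active means mean inhibition above about 25%, limit read from the data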
Each line names hits and unclear results; the compound was inactive in the other large screens (follow-up assays come after a bar, where shown). Compounds with a hit are over-represented: about 3.9% of the library has one in this group of screens.

O=C(CN1C(=O)NC2(CCCC2)C1=O)Nc1cccc(Cl)c1	none (no result: CHOP inhibitor)
CC(C)(C)OC(=O)NCCCCCc1cn(CC(=O)NCCCCCCCCCCC(=O)N2CCN(C(=O)OC(C)(C)C)CC2)nn1	Gli-Sufu block 56, Jurkat NFkB inh 55 (no result: CHOP inhibitor) | Jurkat NFkB conf 56 | Gli antag conf 62 | Gli cytotox 26 | Wnt3a cs inactive
O=C(COC(=O)c1cc(-c2cccs2)nc2ccccc12)NCc1ccco1	none
COc1ccc(C2=Nn3c([n+](C)c4ccccc43)SC2)cc1	Gli-Sufu block 81, Jurkat NFkB inh 54 | Jurkat NFkB conf 63 | Gli antag conf 86 | Gli cytotox inactive | Wnt3a cs 40
CCOc1ccccc1CN1CCCC(CNC(=O)Cc2ccc(OC)cc2)C1 (stereo not drawn)	none (no result: CHOP inhibitor)
COc1ccc(Sc2nc(-c3ccccn3)ncc2OC)cc1	none
CNCCCOc1ccc2c(c1)CCC2	none
CCON1C(=O)C2(CCCCC2)C(=O)C12C=CCCC2 (stereo not drawn)	none (no result: Jurkat NFkB inh, CHOP inhibitor, UPR CHOP act, 697 NFkB inh, UPR XBP1 act)
CC(=Nc1ccc(C)cc1)c1sc2ccccc2c1O	Gli-Sufu block 61 | Jurkat NFkB conf inactive | 697 NFkB conf inactive | Gli antag conf inactive | Gli cytotox 54 | Wnt3a cs 28
CCC(=O)c1cn([C@H](CCC(OC)OC)CC(=O)OC(C)(C)C)cc1CC	none (no result: CHOP inhibitor)
COc1ccc(-c2ccc([C@H]3[C@H]4C=CC[C@@H](C)[C@@H]4C(=O)N3Cc3ccccc3)c(F)c2)cc1	none
Cn1nc(CC(=O)Nc2ccc3c(c2)CCC3)c2ccccc2c1=O	Gli-Sufu block 72, Jurkat NFkB inh 59, 697 NFkB inh 41 | Jurkat NFkB conf 68 | 697 NFkB conf 47 | Gli antag conf 68 | Gli cytotox 41 | Wnt3a cs inactive
O=C(CSc1nnc(Cn2nnc3ccccc32)o1)N(Cc1ccc(F)cc1)c1ccccc1	Gli-Sufu block 68, Jurkat NFkB inh 57 (no result: CHOP inhibitor) | Jurkat NFkB conf 61 | Gli antag conf 57 | Gli cytotox 45 | Wnt3a cs inactive
C/C(=N\NC(=O)C(C)Oc1ccc([N+](=O)[O-])cc1)c1ccccn1 (stereo not drawn)	Gli-Sufu block 88, Jurkat NFkB inh 61, UPR CHOP act 67 | Jurkat NFkB conf inactive | CHOP UPR conf 42 | Gli antag conf 85 | Gli cytotox 33 | Wnt3a cs 56
CCN(CC)c1ccc2cc(C(=O)Nc3ccccn3)c(=O)oc2c1	none | Jurkat NFkB conf inactive | 697 NFkB conf inactive
COC(=O)CCC(=O)NC(=S)Nc1sc(C)c(C)c1C(N)=O	Jurkat NFkB inh 65 | Jurkat NFkB conf 50 | Gli antag conf 50 | Gli cytotox 51 | Wnt3a cs inactive
O=C(c1ccc(Br)cc1)c1cc([N+](=O)[O-])ccc1N1CCCCC1	Jurkat NFkB inh 75, 697 NFkB inh 45, UPR XBP1 act 32 | Jurkat NFkB conf 59 | 697 NFkB conf 39 | XBP1 UPR conf inactive | Gli antag conf 60 | Gli cytotox 60 | Wnt3a cs inactive
CCOC(=O)CC1CCCCN1C(=O)c1cc(COc2cccc3cnccc23)on1 (stereo not drawn)	Gli-Sufu block 74, Jurkat NFkB inh 50 (no result: CHOP inhibitor) | Jurkat NFkB conf 72 | Gli antag conf 62 | Gli cytotox inactive | Wnt3a cs inactive
C=CC(=O)Nc1ccc(Nc2nc(NC3CCC(N(C)C)CC3)nc3c2ncn3C(C)C)cc1 (stereo not drawn)	Jurkat NFkB inh 100, 697 NFkB inh 97 (no result: CHOP inhibitor) | Jurkat NFkB conf 97 | 697 NFkB conf 80
CCCCC(=O)NC(c1ccc(Cl)cc1Cl)c1ccc2cccnc2c1O (stereo not drawn)	Gli-Sufu block 86, Jurkat NFkB inh 51 (no result: CHOP inhibitor) | Jurkat NFkB conf 75 | Gli antag conf 83 | Gli cytotox 34 | Wnt3a cs 82
COc1cc2c(c(OC)c1OC)-c1ccc(OC)c(=O)cc1[C@@H](NC(C)=O)CC2	Jurkat NFkB inh 71 | Jurkat NFkB conf 69 | 697 NFkB conf inactive
CCOc1nc(Nc2ccc(Cl)cc2)nc(OCC)n1	none (no result: CHOP inhibitor)
Cc1nn(-c2ccccc2)c(C)c1/C=N/NC(=O)c1cc(-c2cccs2)[nH]n1	Jurkat NFkB inh 53, 697 NFkB inh 45 | Jurkat NFkB conf 57 | 697 NFkB conf 51 | Gli antag conf 61 | Gli cytotox 60 | Wnt3a cs inactive
O=C(N=Nc1c(O)[nH]c2ccc(Br)cc12)c1ccccc1-n1cccc1	Gli-Sufu block 57, Jurkat NFkB inh 71 | Jurkat NFkB conf inactive | Gli antag conf inactive | Gli cytotox 34 | Wnt3a cs inactive
O=[N+]([O-])c1cccc(/C=N/n2c(-c3cccnc3)n[nH]c2=S)c1	none
CCc1ccc(NC(=O)c2nc(S(=O)(=O)Cc3ccccc3)ncc2Cl)cc1	none (no result: Gli-Sufu block, CHOP inhibitor)
CCN1CCN(C(=O)/C=C/c2ccc(C)o2)CC1	none
Cc1cc(-c2onc(C)c2C(=O)N/N=C/c2ccccc2)no1	none
CCO[C@@H]1OC(C(=O)NCc2nc3ccccc3[nH]2)=C[C@H](C(C)(C)C)[C@H]1CCCO	Jurkat NFkB inh 73 (no result: CHOP inhibitor) | Jurkat NFkB conf 55 | Gli antag conf 58 | Gli cytotox 60 | Wnt3a cs inactive
